# AF4-AF9 inh: inhibitors of human MLL-AF4/AF9 interaction | AlphaScreen, biotin-AF4 peptide binding to FLAG-AF9 | actives 0.47% (n = 350,000) | P42568 | AID 651704 | inhibition, % at 10 µM;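 active = every replicate reaching a set inhibition limit, whatever the replicate mean, cut at about 25% in these data; inconclusive = mean inhibition reaches that limit but some replicates miss it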;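 also: 0% = plate neutral control median and 100% = total signal loss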
# Target sequence (P42568 whole entry, looked up): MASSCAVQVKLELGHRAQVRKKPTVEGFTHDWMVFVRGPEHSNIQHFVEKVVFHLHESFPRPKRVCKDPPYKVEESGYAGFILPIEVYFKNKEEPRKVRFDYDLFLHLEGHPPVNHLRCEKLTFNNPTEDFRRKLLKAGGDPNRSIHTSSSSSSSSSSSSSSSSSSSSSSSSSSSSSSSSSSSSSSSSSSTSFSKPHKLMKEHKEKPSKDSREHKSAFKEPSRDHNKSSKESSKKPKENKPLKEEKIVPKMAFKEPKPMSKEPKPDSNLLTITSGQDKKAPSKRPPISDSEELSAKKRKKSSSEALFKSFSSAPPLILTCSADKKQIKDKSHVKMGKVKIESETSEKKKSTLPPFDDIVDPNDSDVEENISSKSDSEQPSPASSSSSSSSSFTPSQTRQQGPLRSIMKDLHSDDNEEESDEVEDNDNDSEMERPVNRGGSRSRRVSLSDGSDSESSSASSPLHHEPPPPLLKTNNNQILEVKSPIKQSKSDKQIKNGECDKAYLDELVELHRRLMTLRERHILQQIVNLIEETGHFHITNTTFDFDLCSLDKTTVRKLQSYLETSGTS
# RAD54 inh: blocks human RAD54 Holliday junction branch migration. Q92698. actives 0.14% (n = 360,000). inhibition, % at 10.4 µM. FAM/BHQ fluorescence. AID 602329;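 active = mean normalized replicate activity at least 40 and at least half of replicates scoring 40 or more; inconclusive = only one of the two criteria met; inactive = mean below 40 and under half of replicates reaching 40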;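 also: 0% = median of neutral control wells and 100% = median of positive control wells; inhibitors cause a drop in the FAM fluorescence signal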
# RAD52 inh: blocks human RAD52 DNA annealing. recombinant RAD52 DNA annealing, FRET fluorescence. inhibition, % at 18.7 µM. AID 651710. P43351. actives 0.46% (n = 360,000);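 active = every replicate showing at least 50% inhibition; inconclusive = mean inhibition at least 50% but not in every replicate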
# S100A4 MyoIIA: S100A4-myosin IIA interaction inhibition | S100A4/TAMRA-MyoIIA peptide fluorescence polarization | inhibition, % at 10.7 µM | actives 0.14% (n = 360,000) | AID 652163;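 active = mean inhibition of at least 70% across replicates, with every replicate also reaching that level; inconclusive = mean inhibition reaches 70% but some replicates fall short; inactive = mean inhibition below 70%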
# Target sequence (P26447 whole entry, looked up): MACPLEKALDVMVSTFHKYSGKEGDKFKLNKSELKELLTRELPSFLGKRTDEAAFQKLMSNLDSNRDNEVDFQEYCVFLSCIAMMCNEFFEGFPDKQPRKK
#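 Compound dosing: one dose per compound; test system: human S100A4 monomer with TAMRA-labelled myosin IIA peptide; probe or stimulus: TAMRA-labelled myosin IIA heavy-chain peptide probe, 5 nM; medium: HEPES buffer with Ca2+, pH 7.2; schedule: 5 min incubation before reading; benchmarks: neutral control DMSO, positive control TFP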
# INS-1E GSIS act: GLuc luminescence reporter in INS-1E cells, primary screen for activators of glucose-dependent secretion of insulin; INS-1E GLuc reporter insulin secretion, 2-3 h; activation, % at 16.6 µM; actives 0.61% (n = 370,000); AID 743287;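 active = lowest replicate activation of at least 40%, so every replicate reaches that level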;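 also: 0% = median of neutral control wells and 100% = median of IBMX positive control wells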
# * hit, by the source's call; ? = inconclusive; · = not tested or not shown; ! = a repeat was not active. Shown are actives, neighbours in structure and some others; about 1.3% of the full set was active somewhere.
SMILES,AF4-AF9 inh,RAD54 inh,RAD52 inh,S100A4 MyoIIA,INS-1E GSIS act
C[C@H](CO)N1C[C@H](C)[C@H](CN(C)Cc2ccc(C(=O)O)cc2)OCCCC[C@H](C)Oc2ccc(NS(C)(=O)=O)cc2C1=O,-4.4,0.9,-13.0,6.1,12.0
C/C=C/c1cnc2c(c1)C(=O)N([C@H](C)CO)C[C@@H](C)[C@@H](CN(C)Cc1cccc(C(=O)O)c1)O2,-4.5,2.9,-11.8,-11.6,0.2
COc1ccc(/C=N/N2CCN(c3ccccc3)CC2)cc1Br,-12.1,-3.2,1.1,-2.9,7.3
CCOC(=O)c1oc2cc(O)cc(C)c2c1C,7.9,3.2,-0.5,-0.4,40.0*
C[C@H](CO)N1C[C@H](C)[C@H](CN(C)Cc2ccc(Oc3ccccc3)cc2)Oc2ccc(NC(=O)CCCN(C)C)cc2CC1=O,12.2,9.2,58.2*,-0.8,1.0
COc1ccc2nc(C)cc(N3CCC(C(N)=O)CC3)c2c1,-3.1,28.5,-7.5,10.3,6.8
CO[C@@H]1CN(C)C(=O)c2ccc(NC(=O)C3CC3)cc2OC[C@@H](C)N(C(=O)C2CCOCC2)C[C@@H]1C,0.7,-12.4,9.0,-2.5,11.8
CC(Oc1ncnc2ccccc12)C(=O)Nc1cccc(S(=O)(=O)N2CCOCC2)c1 (centres undefined),28.8*,-1.1,-13.8,1.0,23.1
O=C(Nc1cccc(F)c1)N1C[C@@H]2N[C@H](C1)C2c1ccc(-c2ccccc2F)cc1 (some centres undefined),-1.1,·,63.6*!,-2.5,-4.9
CCc1nc2c(OCc3ccccc3C)cccn2c1N(C)C(=O)c1ccco1,2.1,4.0,-19.3,-22.4,60.7*
COCC#Cc1ccc2c(c1)O[C@@H](CN(C)S(=O)(=O)c1cccc(OC)c1)[C@H](C)CN([C@@H](C)CO)S2(=O)=O,-1.5,3.1,-5.1,0.3,-10.6
COc1ccccc1-c1ccc2c(c1)O[C@H](CN(C)C(C)=O)[C@@H](C)CN([C@@H](C)CO)S2(=O)=O,-5.7,3.6,17.3,122.8*,-2.2
CN1CCN(CCC=C2c3ccccc3Sc3ccc(S(=O)(=O)N(C)C)cc32)CC1,16.5,2.2,48.6,6.6,·
COc1ccc2c3c([nH]c2c1)[C@@H](CO)N(S(C)(=O)=O)CC31CCN(Cc2cccc(F)c2)CC1,27.1*,·,·,·,-13.5
CCOc1cc(CNS(=O)(=O)c2cn(C)cn2)cc(OCC)c1OCC,-0.3,-7.4,-6.1,-0.7,-1.8
CC1=NN(c2ccccc2)C(=O)/C1=C\C=C\c1ccccc1,4.9,-6.5,-9.1,0.7,·
CCCNC(=O)C[C@@H]1CC[C@@H]2[C@H](COC[C@@H](O)CN2C(=O)c2cc(Cl)cc(Cl)c2)O1,-2.7,2.1,-9.7,-13.4,4.8
COC(=O)CN1C(=O)[C@@H]2[C@H](C1=O)[C@@H]1CC(C(=O)OC)=C[C@@H](C(=O)OC)[C@@H]3C1=C(C(=O)[C@]3(C)NC(=O)c1ccccc1)[C@@H]2C,-7.7,-4.6,-16.1,0.0,-13.3
CN(C)C(=O)C[C@@H]1C=C[C@H](NC(=O)Nc2cccc(F)c2)[C@@H](CO)O1,-11.1,-15.6,5.4,97.4*,27.9
COc1cc(OC)c2c(C)cc(=O)oc2c1C(CCN1CCOCC1)c1ccc(N(C)C)cc1 (centres undefined),·,0.3,-3.3,-2.4,-8.3
CCN1CCCc2cc(CN(CCN3CCOCC3)C(=S)Nc3ccccc3C)ccc21,4.8,·,-11.0,-2.5,-16.8
C[C@@H]1CN([C@@H](C)CO)C(=O)c2cc(NC(=O)CCCCCC(=O)Nc3ccccc3N)ccc2O[C@H]1CN(C)C(=O)Nc1ccc2c(c1)OCO2,0.3,·,1.8,119.1*,12.4
CCN(CC)c1ccc(/C=N/N2CCN(Cc3ccccc3)CC2)cc1,36.7*,·,-2.4,1.2,-1.8
CCC(CC)NC(=O)c1ccccc1Oc1ccccc1,·,0.6,·,·,53.2*
C[C@H](CO)N1C[C@H](C)[C@@H](CN(C)Cc2ccc(-c3ccccc3)cc2)Oc2ccc(NC(=O)NC3CCCCC3)cc2C1=O,0.6,2.4,88.6*,-35.7,-31.2
SMILES,AF4-AF9 inh,RAD54 inh,RAD52 inh,S100A4 MyoIIA,INS-1E GSIS act
CCC(=O)N[C@H]1CC[C@@H](CC(=O)NCCN2CCCCC2)O[C@@H]1CO,-1.8,0.9,-8.4,1.7,-1.5
C[C@H]1CN([C@@H](C)CO)C(=O)c2cc(NC(=O)CCC(F)(F)F)ccc2O[C@@H]1CN(C)S(=O)(=O)c1cn(C)cn1,-6.1,-3.7,6.6,97.9*,16.2
COc1ccc(CCN(C)c2ccc(S(=O)(=O)N3CCCC3)cn2)cc1OC,-3.1,-5.2,-3.3,-0.8,10.6
COc1ccc2cc3[n+](cc2c1O)CCc1cc2c(cc1-3)OCO2,0.4,·,6.1,3.5,4.3
CCC(=O)N1[C@H](CO)[C@@H](c2ccc(-c3ccc(F)cc3)cc2)[C@@H]1CNC(C)=O,·,-5.4,·,·,-11.1
CC(C)NC(=O)N(C)C[C@H]1Oc2ccc(NC(=O)CCCN(C)C)cc2C(=O)N([C@H](C)CO)C[C@H]1C,0.1,-8.1,14.1,111.2*,9.1
C[C@H](CO)N1C[C@H](C)[C@@H](CN(C)C)Oc2cc(-c3ccccc3F)ccc2S1(=O)=O,-0.5,1.1,-2.5,11.8,-1.0
O=C(C[C@@H]1CC[C@H]2[C@@H](COC[C@@H](O)CN2S(=O)(=O)c2ccccc2)O1)NCc1ccc(-c2ccccc2)cc1,9.9,-0.9,59.3*,1.5,-1.3
Cc1ccc(Nc2nc(N)c([N+](=O)[O-])c(NCCO)n2)cc1,-2.0,-12.4,-21.0,1.0,7.3
CC(CN1CCN(CCOCCO)CC1)CN1c2ccccc2Sc2ccc(Cl)cc21 (centres undefined),19.7,11.6,11.8,5.1,11.6
COc1ccc(S(=O)(=O)Nc2ccccc2OC)cc1N=Nc1c(O)[nH]c(=S)[nH]c1=O,-0.1,-4.2,-2.8,5.7,98.8*
COc1cccc(-c2ccc3c(c2)[C@@H]2[C@@H](CCN2C(=O)C2CCCC2)[C@H](CO)N3)c1,32.2*,·,4.2,-1.8,7.7
CCCc1cc(=O)oc2cc(C)cc(OCC(=O)Nc3ccc(S(N)(=O)=O)cc3)c12,-0.6,-7.4,0.4,-5.7,138.8*
C[C@H]1CN([C@@H](C)CO)C(=O)Cc2cc(NC(=O)CCCN(C)C)ccc2O[C@@H]1CN(C)Cc1ccc(Oc2ccccc2)cc1,12.2,20.2,52.3*,-5.4,7.6
C[C@@H]1CN([C@@H](C)CO)C(=O)c2cc(NC(=O)CCC(F)(F)F)ccc2O[C@@H]1CN(C)C(=O)Nc1ccc(F)cc1,0.1,0.7,1.7,95.5*,16.1
COc1cc(OC)c2c(-c3ccccc3)cc(=O)oc2c1C(CC(=O)N1CCOCC1)c1ccc(N(C)C)cc1 (centres undefined),20.1,3.9,-6.7,-3.5,·
CCN(C[C@H]1[C@H](c2ccccc2)[C@H](CO)N1C(C)=O)C(=O)c1ccccn1,0.4,-7.5,-7.0,103.5*,8.1
O=C(CCN1CCCCC1)NCC[C@H]1CC[C@@H](NC(=O)C2CCCC2)[C@H](CO)O1,-0.3,0.6,3.2,0.7,4.6
CC=Cc1ccc2n(c1=O)C[C@H]1[C@H](CO)[C@@H](C(=O)NCCC)N(CC3CCCC3)[C@@H]21 (mixture of isomers),3.8,-1.9,99.1*,4.2,-2.4
CCN(C(=O)CN1C(=O)NC(c2ccccc2)(c2ccccc2)C1=O)c1ccccc1,38.1*,3.6,-12.9,-10.5,-9.0

# Screening results (PubChem BioAssay)
